Assay outcomes from PubChem BioAssay.
Hits are enriched below; roughly 2.5% of the tested compounds scored in any of these assays.
SR-BI uptake up = SR-BI HDL lipid transfer activation | CHO ldlA[mSR-BI] cells, DiI-HDL uptake fluorescence, 3 h; 100 = double the neutral-control signal | activation, % at 12.5 µM | hit rate 0.096% among 320,000;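 active = mean replicate activation of at least 60% and every replicate at or above 60%; inconclusive = mean or all-replicate condition met, but not both; inactive = mean below 60% and not all replicates reaching 60%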;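 also: 0% = median plate neutral-control signal and 100% = twice that signal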
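Assay system: LDL receptor-deficient CHO ldlA cells overexpressing murine SR-BI / Medium: BSA-supplemented, HEPES-buffered Ham's F12, pH 7.4 / Probe or stimulus: DiI-labelled HDL at 10 µg/mL final / Timing: compound with DiI-HDL co-incubation, 3 h at 37 °C / Technique: bottom-read cell fluorescence after medium removal, ex 550/em 595 nm / Measure: HDL uptake via cellular fluorescence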
TAG inh = inhibitors of triacylglycerol accumulation; inhibition, % at 12.5 µM; H9c2 cells, Nile Red lipid (TAG) fluorescence; cells loaded with 200 µM oleic acid; hit rate 0.66% among 230,000;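 active = pattern-corrected inhibition of lipid staining of at least 50% with the nuclear-stain viability signal not falling by more than 50%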;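 also: 0% = DMSO wells and 100% = triacsin C control wells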
SMARCA2 activ = SMARCA2 function activation, primary screen. MG213 cells, MMTV-luciferase reporter, dexamethasone, overnight. activation, % at 9.1 µM. hit rate 1% among 370,000. AID 652017; in the data active = activation above about 7.8%;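 also: 0% = vehicle wells and 100% = reference activator wells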
Vif imaging = inhibitors of HIV Vif. HEK293T cells, Vif self-association by quenched fluorescence, imaging, 24 h. inhibition, % at 7.49 µM. hit rate 0.35% among 340,000; in the data active = inhibition above about 50%, passing the limit was not always enough; inconclusive = no clear call, values can overlap the other calls; inactive = below about 31%
SR-BI DiI inh = blocks mouse SR-BI lipid uptake from DiI-HDL; ldlA[mSR-BI] CHO cells, DiI-HDL uptake fluorescence, 3 h; inhibition, % at 12.5 µM; hit rate 0.96% among 320,000;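 active = mean replicate inhibition of at least 70% and a set share of replicates each scoring 70 or more; inconclusive = meets just one of the two criteria; inactive = fails both criteria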;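 also: 0% = median of neutral control wells and 100% = median of positive control wells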
Target sequence (Q61009 whole entry, looked up): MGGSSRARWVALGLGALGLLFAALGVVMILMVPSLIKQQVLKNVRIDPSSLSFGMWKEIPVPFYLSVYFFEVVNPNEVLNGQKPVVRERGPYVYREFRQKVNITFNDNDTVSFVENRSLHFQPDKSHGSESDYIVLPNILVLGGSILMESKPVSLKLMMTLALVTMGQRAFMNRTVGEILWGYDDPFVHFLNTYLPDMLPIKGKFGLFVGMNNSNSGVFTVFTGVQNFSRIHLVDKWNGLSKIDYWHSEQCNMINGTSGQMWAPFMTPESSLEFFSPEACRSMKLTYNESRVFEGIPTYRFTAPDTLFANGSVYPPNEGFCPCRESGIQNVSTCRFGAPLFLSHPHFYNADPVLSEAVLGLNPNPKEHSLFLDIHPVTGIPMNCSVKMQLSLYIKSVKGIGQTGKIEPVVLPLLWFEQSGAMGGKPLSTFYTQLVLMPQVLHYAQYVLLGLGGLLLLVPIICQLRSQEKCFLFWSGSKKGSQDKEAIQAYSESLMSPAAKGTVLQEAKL
* = called active by the depositor; ? = inconclusive; . = no result given.

SMILES	SR-BI uptake up	TAG inh	SMARCA2 activ	Vif imaging	SR-BI DiI inh
COc1ccc(CC(=O)Nc2ccc(-c3noc(-c4ccccc4OC)n3)cc2)cc1	-57	.	-4	17	57
COc1ccc(/C=N\NC(=O)c2ccccc2Br)cc1COc1ccc(F)cc1	-79	-4	0	-6	79*
COc1cccc(C(C)(O)c2nc(-c3ccccc3OC)cs2)c1 (stereo unspecified)	.	2	-3	57*	.
CCC(C)Sc1ccc(-c2nc3cc(C)ccn3c2NC2CCCCC2)cc1 (stereo unspecified)	-81	22	4	-5	81*
Cc1ccccc1CN1C(=O)[C@@H]2Cc3c([nH]c4ccccc34)C(C)(C)N2C1=O	-67	-11	-2	105*	67
COc1ccc(S[C@]2(C(=O)N3CCN(c4ncccn4)CC3)CC(=O)N(C(=O)Nc3ccc(C)c(Cl)c3)[C@@H]2c2ccc(OC)cc2)cc1	.	.	-1	.	.
COc1ccccc1C(=O)Nc1nnc(SCC(=O)Nc2ccc3c(c2)oc2ccccc23)s1	-16	.	13*	1	16
CCOC(=O)C1=C(C(=O)OCC)C2N(Cc3ccc(C#N)cc3)c3ccccc3[C@@]23C[C@@H](C(=O)OC)N(S(=O)(=O)c2ccccc2C)C3=N1 (stereo partly specified)	.	.	1	.	.
Cc1cc2cc(C(c3nnnn3C(C)(C)C)N(Cc3ccco3)CC3CCCO3)c(=O)[nH]c2cc1C (stereo unspecified)	19	.	-4	3	-19
CC(=O)c1cccc(NC(=O)c2cccc(S(=O)(=O)N3CCOCC3)c2)c1	.	.	3	7	.
COC(=O)C1=C(C)N(Cc2ccccc2)C(=NCc2ccc(OC)cc2)N[C@H]1c1cccc(F)c1	23	121	1	0	-23
CCC(=O)N1CCN(c2ccc(Cl)cc2NC(=O)c2cccc([N+](=O)[O-])c2)CC1	-71	-8	0	-1	71*
N#Cc1ccc(Cn2ccc3ccc(-c4ccc5ccn(Cc6ccccc6)c5c4)cc32)cc1	.	.	-3	.	.
NC(=S)NN=C(c1ccc(F)cc1)C1CC1	-90	-11	-1	70*	90*
CSc1nn(CCC#N)c(=O)[nH]c1=O	.	.	-1	.	.
CCCC(=O)N1c2ccccc2C(=C2SC(C(=O)OC)=C(C(=O)OC)S2)C(=S)C1(C)C	-82	41	-4	7	82*
C=CCN1C(=O)[C@@H](CC(=O)N2CCN(C(=O)C3CC3)CC2)[C@]2(C(=O)OC)CCCCC=C12	.	.	-3	.	.
CCN(CC)C(=O)C1=C(C)N(Cc2ccc(F)cc2)C(=O)C(CC(=O)NCc2cccs2)C1 (stereo unspecified)	.	5	2	1	.
Cc1cc(N)n(-c2cc(C)c3ccccc3n2)n1	0	-8	7.9*	1	0
COCC(=O)N1CCC(Oc2ccc(C(=O)NCc3cc(C)n(C)n3)cc2)CC1	9	-12	1	-6	-9
O=C(NN=Cc1cc(Cl)ccc1[N+](=O)[O-])c1cccc2ccccc12	-40	-9	-3	2	40
CCOC(=O)c1[nH]c2ccc(OCC)cc2c1NC(=O)CN1CCC2(CC1)OCCO2	25	.	1	2	-25
CCCSc1nnc(NC(=O)Nc2ccc(F)cc2)s1	-3	-7	-1	-16	3
Cc1cccc2sc(NC(=O)c3ccc(Cl)s3)nc12	-76	31	0	-20	76*
CN1c2ccc(-c3cccc(F)c3)cc2[C@H]2[C@H](CCN2S(=O)(=O)c2cccc(F)c2)[C@H]1CO	.	.	-4	.	.
SMILES	SR-BI uptake up	TAG inh	SMARCA2 activ	Vif imaging	SR-BI DiI inh
N#CCC[C@@H]1CC[C@]2(CCCN(C(=O)C3CCCC3)C2)O1	.	.	-2	.	.
COc1ccc(C(=O)Nc2cccc([N+](=O)[O-])c2)cc1Br	-83	21	-3	74*	83*
CN(C)CCOc1ccc(-c2c(-c3ccccc3)sc3ccccc23)cc1	15	58*	-1	-4	-15
COc1cc(Nc2nc3ccccc3n3nnnc23)cc(OC)c1OC	-4	8	2	50*	4
Cc1ccc([C@H]2C[C@]34CN(Cc5ccccc5)S(=O)(=O)[C@H]3C[C@H]2O4)cc1	.	.	4	.	.
COc1ccccc1CNC(=O)COC(=O)C1=COCCO1	4	-14	-1	7	-4
COc1cc(N2CCCC2)c(OC)cc1/C=C(/C#N)c1ccc(F)cc1	-47	-13	2	63*	47
CC(C)CCN(C)C1CCN(C(=O)Nc2ccccc2)CC1	.	.	7.8*	.	.
O=Nc1c(-c2c(O)[nH]c3cc(Br)ccc23)[nH]c2ccccc12	-118	84*	3	-3	118*
CC1=C/C(=N\OS(=O)(=O)c2ccccc2)C(C)=CC1=O	-79	18	.	-33	79*
O=C(NC(c1ccc(F)cc1)c1ccc2ccccc2n1)C1CCN(Cc2ccc3ccccc3n2)CC1 (stereo unspecified)	.	-8	7	3	.
CS(=O)(=O)c1ncc(Cl)c(C(=O)Nc2ccc3ccccc3c2)n1	-93	78	-14	0	93*
Cc1cccc(C)c1OCc1nnc(SCC(=O)O)n1-c1c(C)cccc1C	.	.	-2	.	.
CC(C)C(=O)Nc1ccccc1-c1nc2ccccc2[nH]c1=O	18	0	-1	5	-18
COc1ccc(/C=N/Nc2nc(-c3ccc(Cl)cc3)cc(C(F)(F)F)n2)c(OC)c1	-80	.	-2	3	80*
NC(=S)N/N=C1\CCSc2ccc(Cl)cc21	-81	-9	-6	.	81*
COc1ccc(CC(=O)Nc2cccc(-c3ccc4nnc(C)n4n3)c2)cc1OC	.	12	-4	11	.
O=C(N/N=C/c1cc(Br)cc(Cl)c1O)c1ccc2c(c1)OCO2	-132	46	2	2	132*
C[C@]12C[C@H](O)[C@H]3[C@@H](CCC4=CC(=O)CC[C@@]43C)[C@@H]1CC[C@@H]2C(=O)CO	87*	20	-8	2	-6
CC(=O)Nc1ccc(Cc2ccncc2)cc1	4	-14	-3	.	-4
O=C(N1CCOCC1)N1CCc2ccccc21	-13	.	-4	-2	13
